In ChEMBL document CHEMBL4229571, “Development of 13H-benzo[f]chromeno[4,3-b][1,7]naphthyridines and their salts as potent cytotoxic agents and topoisomerase I/IIα inhibitors” (2018):

Legend:
NUGC-3 = assay: Cytotoxicity against human NUGC3 cells assessed as growth inhibition after 72 hrs by SRB assay; type: functional
In short: (§1)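 SRB assay per NCI protocol: 2 × 10^3 cells/well seeded, compounds in DMSO/media added next day (day 0) in quadruplicate at 1 nM–10 μM final, DMSO <0.1%. After 72 h, TCA fixation overnight at 4°C, 0.4% SRB 1 h, dye dissolved in 10 mM Tris, A690 read; day 0 absorbance subtracted. GI50 = concentration giving 50% drop in net growth, mean of three experiments.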

PC-3 = assay: Cytotoxicity against human PC3 cells assessed as growth inhibition after 72 hrs by SRB assay; type: functional; in short: as §1
HCT-15 = assay: Cytotoxicity against human HCT15 cells assessed as growth inhibition after 72 hrs by SRB assay; type: functional; in short: as §1
MDA-MB-231 = assay: Cytotoxicity against human MDA-MB-231 cells assessed as growth inhibition after 72 hrs by SRB assay; type: functional; in short: as §1
NCI-H23 = assay: Cytotoxicity against human NCI-H23 cells assessed as growth inhibition after 72 hrs by SRB assay; type: functional; in short: as §1
ACHN = assay: Cytotoxicity against human ACHN cells assessed as growth inhibition after 72 hrs by SRB assay; type: functional; in short: as §1
[1] = target: DNA topoisomerase 2-alpha (Homo sapiens) (UniProt P11388); assay: Potency index, ratio of test compound activity to etoposide activity for recombinant human DNA topoisomerase 2-alpha at 20 uM
[2] = target: DNA topoisomerase 2-alpha (Homo sapiens) (UniProt P11388); assay: Inhibition of recombinant human DNA topoisomerase 2-alpha at 20 uM using supercoiled pBR322 DNA as substrate after 30 mins by densitometric analysis relative to control
In short: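 200 ng supercoiled pBR322 with 4 units human topo IIα, 30 min at 30 °C, in 10 mM Tris–HCl pH 7.9, 50 mM NaCl, 5 mM MgCl2, 1 mM EDTA, 1 mM ATP, 15 μg/mL BSA. Stopped with EDTA, run on 1% agarose/TAE at 60 V for 1 h, bands quantified by densitometry. Etoposide as positive control. Screening at 100 μM; above 30% inhibition, retested at 20 μM.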

[3] = target: T1, DNA topoisomerase 1 (Homo sapiens) (UniProt P11387); assay: Inhibition of recombinant human DNA topoisomerase 1 at 20 uM using supercoiled pBR322 DNA as substrate after 30 mins by densitometric analysis relative to control
T1 sequence (whole entry): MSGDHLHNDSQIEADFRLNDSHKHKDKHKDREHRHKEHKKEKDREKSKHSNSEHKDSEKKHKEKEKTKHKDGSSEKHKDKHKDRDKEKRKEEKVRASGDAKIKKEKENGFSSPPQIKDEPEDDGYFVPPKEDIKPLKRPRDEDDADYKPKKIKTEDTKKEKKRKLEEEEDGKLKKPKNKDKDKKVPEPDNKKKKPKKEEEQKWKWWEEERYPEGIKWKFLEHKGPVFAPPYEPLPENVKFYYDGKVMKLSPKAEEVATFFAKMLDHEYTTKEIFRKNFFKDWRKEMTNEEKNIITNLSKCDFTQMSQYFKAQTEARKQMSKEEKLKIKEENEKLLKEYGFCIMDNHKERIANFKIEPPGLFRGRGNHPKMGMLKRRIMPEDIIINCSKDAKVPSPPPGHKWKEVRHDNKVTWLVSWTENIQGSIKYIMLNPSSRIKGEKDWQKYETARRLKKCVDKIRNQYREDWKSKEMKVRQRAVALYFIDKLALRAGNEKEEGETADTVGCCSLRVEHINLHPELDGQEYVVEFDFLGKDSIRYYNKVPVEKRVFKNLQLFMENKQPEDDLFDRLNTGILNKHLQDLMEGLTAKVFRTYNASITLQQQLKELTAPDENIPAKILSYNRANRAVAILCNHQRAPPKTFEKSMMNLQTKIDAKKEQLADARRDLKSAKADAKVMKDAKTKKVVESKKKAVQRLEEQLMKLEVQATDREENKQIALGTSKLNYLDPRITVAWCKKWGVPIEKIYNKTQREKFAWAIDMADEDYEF
In short: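 Relaxation of 100 ng supercoiled pBR322 by 1 unit recombinant human topo I, 37 °C for 30 min, in 10 mM Tris-HCl pH 7.9, 150 mM NaCl, 0.1% BSA, 1 mM spermidine, 5% glycerol. Stopped with sarcosyl solution, run on 1% agarose/TAE at 15 V for 7 h, ethidium bromide stained, bands quantified by densitometry. Camptothecin as positive control. Compounds first screened at 100 μM; those over 30% inhibition retested at 20 μM.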

Sequence of DNA topoisomerase 2-alpha (Homo sapiens) (P11388 whole entry): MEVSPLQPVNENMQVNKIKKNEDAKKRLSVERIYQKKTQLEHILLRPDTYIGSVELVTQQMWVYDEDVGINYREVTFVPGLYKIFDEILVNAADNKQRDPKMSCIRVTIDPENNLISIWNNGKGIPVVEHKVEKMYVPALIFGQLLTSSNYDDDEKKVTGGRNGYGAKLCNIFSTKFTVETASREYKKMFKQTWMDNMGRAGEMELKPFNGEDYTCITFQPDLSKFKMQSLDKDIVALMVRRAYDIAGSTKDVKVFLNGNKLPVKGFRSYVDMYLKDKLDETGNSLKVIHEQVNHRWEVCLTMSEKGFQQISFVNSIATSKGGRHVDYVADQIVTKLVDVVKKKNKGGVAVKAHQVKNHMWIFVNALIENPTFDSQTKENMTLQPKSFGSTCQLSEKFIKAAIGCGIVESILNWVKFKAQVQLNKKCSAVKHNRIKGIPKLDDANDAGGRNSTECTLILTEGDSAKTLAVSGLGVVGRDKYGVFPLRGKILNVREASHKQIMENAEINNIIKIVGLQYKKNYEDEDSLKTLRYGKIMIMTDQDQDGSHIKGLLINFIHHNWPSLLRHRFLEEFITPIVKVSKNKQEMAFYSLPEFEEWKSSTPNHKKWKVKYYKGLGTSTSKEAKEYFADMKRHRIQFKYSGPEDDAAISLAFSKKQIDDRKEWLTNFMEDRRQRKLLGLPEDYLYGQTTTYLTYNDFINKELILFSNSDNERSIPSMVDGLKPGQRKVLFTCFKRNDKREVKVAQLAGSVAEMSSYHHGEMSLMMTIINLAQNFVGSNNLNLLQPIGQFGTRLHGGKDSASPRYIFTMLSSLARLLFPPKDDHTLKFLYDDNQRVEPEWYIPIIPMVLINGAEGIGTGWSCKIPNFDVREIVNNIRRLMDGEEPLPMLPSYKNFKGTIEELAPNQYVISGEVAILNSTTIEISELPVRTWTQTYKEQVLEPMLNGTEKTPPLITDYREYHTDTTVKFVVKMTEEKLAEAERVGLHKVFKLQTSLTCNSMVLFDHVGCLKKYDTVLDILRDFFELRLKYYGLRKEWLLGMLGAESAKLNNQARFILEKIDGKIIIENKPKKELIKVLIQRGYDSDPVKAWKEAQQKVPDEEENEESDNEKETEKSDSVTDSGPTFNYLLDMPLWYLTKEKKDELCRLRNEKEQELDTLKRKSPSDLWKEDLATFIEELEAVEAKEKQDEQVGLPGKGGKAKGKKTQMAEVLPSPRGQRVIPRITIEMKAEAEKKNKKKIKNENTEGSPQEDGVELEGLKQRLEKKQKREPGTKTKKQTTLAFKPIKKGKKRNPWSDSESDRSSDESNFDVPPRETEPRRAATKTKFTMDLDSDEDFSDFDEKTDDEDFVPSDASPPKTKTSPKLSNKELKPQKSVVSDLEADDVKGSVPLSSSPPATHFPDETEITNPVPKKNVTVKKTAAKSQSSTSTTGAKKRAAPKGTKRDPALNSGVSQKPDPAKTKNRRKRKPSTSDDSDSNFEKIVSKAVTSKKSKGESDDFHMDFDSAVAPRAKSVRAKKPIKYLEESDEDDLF

Ratio [1]	inhibition [2] [%]	inhibition [3] [%]	Structure (SMILES)	GI50 (NUGC-3; Homo sapiens, NUGC-3, 72 h) [µM]	GI50 (PC-3; Homo sapiens, PC-3, 72 h) [µM]	GI50 (HCT-15; Homo sapiens, HCT-15, 72 h) [µM]	GI50 (MDA-MB-231; Homo sapiens, MDA-MB-231, 72 h) [µM]	GI50 (NCI-H23; Homo sapiens, NCI-H23, 72 h) [µM]	GI50 (ACHN; Homo sapiens, ACHN, 72 h) [µM]	GI50 (NUGC-3) [µM]	GI50 (PC-3) [µM]	GI50 (HCT-15) [µM]	GI50 (MDA-MB-231) [µM]	GI50 (NCI-H23) [µM]	GI50 (ACHN) [µM]
–	–	–	COc1ccc(Br)c2c1OCc1c-2nc2cnc3ccccc3c2c1C	> 10	> 10	> 10	> 10	> 10	> 10	–	–	–	–	–	–
1.25	38.3	11.1	Cc1ccc(-c2c3c(nc4cnc5ccccc5c24)-c2ccccc2OC3)cc1 [listing 1 of 3 here]	–	–	–	–	–	–	–	–	–	–	–	–
–	–	–	Fc1ccc2c(c1)-c1nc3cnc4ccccc4c3cc1CO2	–	–	–	–	–	–	1.37	1.27	1.56	1.23	1.03	1
–	–	–	Cc1ccc2c(c1)-c1nc3cnc4ccccc4c3c(C)c1CO2	> 10	> 10	> 10	> 10	> 10	> 10	–	–	–	–	–	–
–	–	–	Brc1ccc2c(c1)-c1nc3cnc4ccccc4c3cc1CO2	> 10	> 10	> 10	> 10	> 10	> 10	–	–	–	–	–	–
–	–	–	Cc1ccc(-c2c3c(nc4cnc5ccccc5c24)-c2cc(Cl)ccc2OC3)cc1	> 10	> 10	> 10	> 10	> 10	> 10	–	–	–	–	–	–
–	–	–	Cc1ccc2c(c1)-c1nc3cnc4ccccc4c3cc1CO2	> 10	> 10	> 10	> 10	> 10	> 10	–	–	–	–	–	–
–	–	–	Cc1c2c(nc3cnc4ccccc4c13)-c1cc(Br)ccc1OC2	> 10	> 10	> 10	> 10	> 10	> 10	–	–	–	–	–	–
–	–	–	COc1cccc2c1C(=O)c1c(O)c3c(c(O)c1C2=O)C[C@@](O)(C(=O)CO)C[C@@H]3O[C@H]1C[C@H](N)[C@H](O)[C@H](C)O1 [DOXORUBICIN]	0.086	0.076	0.077	0.068	0.09	0.08	–	–	–	–	–	–
–	–	–	Cc1ccc(-c2c3c(nc4cnc5ccccc5c24)-c2ccccc2OC3)cc1 [listing 2 of 3 here]	–	–	–	–	–	–	2.7	1.53	2.71	1.79	2.06	2.28
–	–	–	c1ccc2c(c1)OCc1cc3c(cnc4ccccc43)nc1-2	> 10	> 10	> 10	> 10	> 10	> 10	–	–	–	–	–	–
–	–	–	Cc1ccc(-c2c3c(nc4cnc5ccccc5c24)-c2ccccc2OC3)cc1 [listing 3 of 3 here]	3.85	–	4.23	–	–	2.4	–	5.02	–	5.62	> 10	–
–	–	–	CC(C)(C)c1cc2c(c(C(C)(C)C)c1)OCc1cc3c(cnc4ccccc43)nc1-2	> 10	> 10	> 10	> 10	> 10	> 10	–	–	–	–	–	–
